# From ChEMBL document CHEMBL2407075, “Sulphonamido-quinoxalines: search for anticancer agent” (Eur J Med Chem, 2013)
# Assays:
# Assay type in all cases: functional
# [1] = Growth inhibition of human Hs 578T cells assessed as cell growth at 10^-8 M after 48 hrs by sulforhodamine B assay; settings: read-out: Activity
# Summary of the method: (§1)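 Five-dose screen at NCI. Cells in RPMI 1640 with 5% FBS and 2 mM L-glutamine, seeded at 5000–40,000 cells/well and grown 24 h at 37 °C, 5% CO2 before dosing, with time-zero plates TCA-fixed. Drug diluted from DMSO stock to 0.01, 0.1, 1, 10 and 100 µM final, 48 h. Cells fixed with cold TCA (10% final), stained with 0.4% SRB and read at 515 nm. Percent growth from Tz, control and test absorbances; GI50, TGI and LC50 from dose-response curves.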
# TK-10 = assay: Growth inhibition of human TK10 cells assessed as cell growth at 10^-6 M after 48 hrs by sulforhodamine B assay; settings: TK-10, 48 h, read-out: Activity
# RXF 393 = assay: Growth inhibition of human RXF393 cells assessed as cell growth at 10^-6 M after 48 hrs by sulforhodamine B assay; settings: RXF 393, 48 h, read-out: Activity
# K562 = assay: Growth inhibition of human K562 cells assessed as cell growth at 10^-7 M after 48 hrs by sulforhodamine B assay; settings: K562, 48 h, read-out: Activity
# MDA-MB-231 [2] = assay: Growth inhibition of human MDA-MB-231 cells assessed as cell growth at 10^-7 M after 48 hrs by sulforhodamine B assay; settings: MDA-MB-231, 48 h, read-out: Activity
# PC-3 = assay: Growth inhibition of human PC3 cells assessed as cell growth at 10^-8 M after 48 hrs by sulforhodamine B assay; settings: PC-3, 48 h, read-out: Activity
# SK-MEL-28 = assay: Growth inhibition of human SK-MEL-28 cells assessed as cell growth at 10^-8 M after 48 hrs by sulforhodamine B assay; settings: SK-MEL-28, 48 h, read-out: Activity
# KM12 = assay: Growth inhibition of human KM12 cells assessed as cell growth at 10^-6 M after 48 hrs by sulforhodamine B assay; settings: KM12, 48 h, read-out: Activity
# RPMI-8226 = assay: Growth inhibition of human RPMI8226 cells assessed as cell growth at 10^-8 M after 48 hrs by sulforhodamine B assay; settings: RPMI-8226, 48 h, read-out: Activity
# U-251 = assay: Growth inhibition of human U251 cells after 48 hrs by sulforhodamine B assay; settings: U-251, 48 h; for CC50: read-out: LC50 (the source's name)
# Summary of the method: (§2)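 Adherent cells in RPMI 1640 with 5% FBS and 2 mM L-glutamine were plated at 5000–40,000 cells/well and grown 24 h. Five concentrations (0.01–100 µM, DMSO stock) were added for 48 h at 37 °C. Cells were fixed with cold TCA (10% final) and stained with SRB, read at 515 nm. GI50 came from log concentration–growth curves against time-zero and control plates.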
# NCI-H460 = assay: Growth inhibition of human NCI-H460 cells assessed as cell growth at 10^-5 M after 48 hrs by sulforhodamine B assay; settings: NCI-H460, 48 h, read-out: Activity
# LOX IMVI = assay: Growth inhibition of human LOXIMVI cells assessed as cell growth at 10^-4 M after 48 hrs by sulforhodamine B assay; settings: read-out: Activity
# ACHN = assay: Growth inhibition of human ACHN cells assessed as cell growth at 10^-8 M after 48 hrs by sulforhodamine B assay; settings: read-out: Activity
# Summary of the method: (§3)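 Five-dose NCI-60 run (0.01, 0.1, 1, 10 and 100 µM, as 10-fold dilutions from a DMSO stock made at 400× the top final level). Cells were grown in RPMI 1640 with 5% FBS and 2 mM glutamine and plated for 24 h. They were then exposed for 48 h at 37 °C and 5% CO2. TCA fixation was followed by SRB staining with A515 read-out. Percent growth was taken relative to time-zero and control plates.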
# BT-549 = assay: Growth inhibition of human BT549 cells assessed as cell growth at 10^-7 M after 48 hrs by sulforhodamine B assay; settings: BT-549, 48 h, read-out: Activity; summary of the method: as §3
# MDA-MB-231 [3] = assay: Growth inhibition of human MDA-MB-231 cells assessed as cell growth at 10^-4 M after 48 hrs by sulforhodamine B assay; settings: MDA-MB-231, 48 h, read-out: Activity
# MDA-MB-435 [4] = assay: Growth inhibition of human MDA-MB-435 cells assessed as cell growth at 10^-5 M after 48 hrs by sulforhodamine B assay; settings: MDA-MB-435, 48 h, read-out: Activity
# OVCAR-3 = assay: Growth inhibition of human OVCAR3 cells assessed as cell growth at 10^-5 M after 48 hrs by sulforhodamine B assay; settings: OVCAR-3, 48 h, read-out: Activity
# HCT-15 = assay: Growth inhibition of human HCT15 cells after 48 hrs by sulforhodamine B assay; settings: HCT-15, 48 h; for CC50: read-out: LC50 (the source's name); summary of the method: as §2
# SN12C = assay: Growth inhibition of human SN12C cells assessed as cell growth at 10^-8 M after 48 hrs by sulforhodamine B assay; settings: read-out: Activity
# SK-MEL-2 = assay: Growth inhibition of human SK-MEL-2 cells assessed as cell growth at 10^-8 M after 48 hrs by sulforhodamine B assay; settings: SK-MEL-2, 48 h, read-out: Activity
# MCF7 = assay: Growth inhibition of human MCF7 cells assessed as cell growth at 10^-7 M after 48 hrs by sulforhodamine B assay; settings: MCF7, 48 h, read-out: Activity
# A549 = assay: Growth inhibition of human A549/ATCC cells assessed as cell growth at 10^-7 M after 48 hrs by sulforhodamine B assay; settings: A549, 48 h, read-out: Activity; summary of the method: as §3
# SW-620 = assay: Growth inhibition of human SW620 cells after 48 hrs by sulforhodamine B assay; settings: SW-620, 48 h; for CC50: read-out: LC50 (the source's name); summary of the method: as §2
# 786-0 = assay: Growth inhibition of human 786-0 cells assessed as cell growth at 10^-8 M after 48 hrs by sulforhodamine B assay; settings: 786-0, 48 h, read-out: Activity; summary of the method: as §3
# HOP-92 = assay: Growth inhibition of human HOP92 cells assessed as cell growth at 10^-7 M after 48 hrs by sulforhodamine B assay; settings: HOP-92, 48 h, read-out: Activity; summary of the method: as §1
# A498 = assay: Growth inhibition of human A498 cells assessed as cell growth at 10^-4 M after 48 hrs by sulforhodamine B assay; settings: A498, 48 h, read-out: Activity; summary of the method: as §3
# UACC-257 = assay: Growth inhibition of human UACC257 cells assessed as cell growth at 10^-4 M after 48 hrs by sulforhodamine B assay; settings: UACC-257, 48 h, read-out: Activity
# OVCAR-4 = assay: Growth inhibition of human OVCAR4 cells assessed as cell growth at 10^-7 M after 48 hrs by sulforhodamine B assay; settings: OVCAR-4, 48 h, read-out: Activity
# MDA-MB-435 [5] = assay: Growth inhibition of human MDA-MB-435 cells assessed as cell growth at 10^-4 M after 48 hrs by sulforhodamine B assay; settings: MDA-MB-435, 48 h, read-out: Activity
# NCI-H322M = assay: Growth inhibition of human NCI-H322M cells assessed as cell growth at 10^-6 M after 48 hrs by sulforhodamine B assay; settings: read-out: Activity
Compound,growth at 0.01 µM [1] [%],growth at 1 µM (TK-10) [%],growth at 1 µM (RXF 393) [%],growth at 0.1 µM (K562) [%],growth at 0.1 µM (MDA-MB-231 [2]) [%],growth at 0.01 µM (PC-3) [%],growth at 0.01 µM (SK-MEL-28) [%],growth at 1 µM (KM12) [%],growth at 0.01 µM (RPMI-8226) [%],CC50 (U-251) [µM],growth at 10 µM (NCI-H460) [%],growth at 100 µM (LOX IMVI) [%],growth at 0.01 µM (ACHN) [%],growth at 0.1 µM (BT-549) [%],growth at 100 µM (MDA-MB-231 [3]) [%],growth at 10 µM (MDA-MB-435 [4]) [%],growth at 10 µM (OVCAR-3) [%],TGI (HCT-15) [µM],CC50 (HCT-15) [µM],growth at 0.01 µM (SN12C) [%],further results
O=S(=O)(Nc1ccccn1)c1ccc2nc(-c3ccccc3)c(-c3ccccc3)nc2c1,93,114,96,99,107,97,101,99,108,> 100,1,57,99,81,41,-25,-32,> 100,> 100,95,GI50 (U-251): 2.61 µM; TGI (U-251): > 100 µM; growth at 0.01 µM (SK-MEL-2): 99%; growth at 0.1 µM (MCF7): 96%; growth at 0.1 µM (A549): 98%; TGI (SW-620): > 100 µM; CC50 (SW-620): > 100 µM; growth at 0.01 µM (786-0): 100%; growth at 0.1 µM (HOP-92): 92%; growth at 100 µM (A498): 49%; growth at 100 µM (UACC-257): 53%; growth at 0.1 µM (OVCAR-4): 102%; growth at 100 µM (MDA-MB-435 [5]): 76%; growth at 1 µM (NCI-H322M): 108%
O=S(=O)(Nc1ccc(Cl)cc1)c1ccc2nc(-c3ccccc3)c(-c3ccccc3)nc2c1,84,108,98,98,101,90,97,102,103,> 100,-18,66,102,81,54,-25,-41,> 100,> 100,95,growth at 0.01 µM (SK-MEL-2): 93%; growth at 0.1 µM (MCF7): 95%; growth at 0.1 µM (A549): 97%; TGI (SW-620): > 100 µM; CC50 (SW-620): > 100 µM; growth at 0.01 µM (786-0): 97%; growth at 0.1 µM (HOP-92): 92%; growth at 100 µM (A498): 61%; growth at 100 µM (UACC-257): 67%; growth at 0.1 µM (OVCAR-4): 90%; growth at 100 µM (MDA-MB-435 [5]): 76%; growth at 1 µM (NCI-H322M): 98%
